Reference: ChEMBL document CHEMBL2440107, “Quinazolino linked 4β-amidopodophyllotoxin conjugates regulate angiogenic pathway and control breast cancer cell proliferation” (Bioorg Med Chem, 2013)
Calls of active or inactive are those of the source. No cut-off for these calls is given here.

Legend:
MCF7 [1] = assay: Disruption of mitochondrial membrane potential in human MCF7 cells at 4 uM after 24 hrs by JC-1 dye-based fluorescence assay; type: functional, cell-based
Procedure, shortened: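 MCF-7 cells exposed 24 h at 4 µM, etoposide as reference, then stained with 2.5 µM JC-1 for 20 min at room temperature. Fluorescence imaging: red J-aggregates indicate intact potential, green monomers indicate loss, read as red-to-green shift.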

MCF7 [2] = assay: Cell cycle arrest in human MCF7 cells assessed as accumulation at G0 phase at 4 uM after 24 hrs by propidium iodide staining-based flow cytometric analysis (reference value: 3%); type: functional
MCF7 [3] = assay: Cell cycle arrest in human MCF7 cells assessed as accumulation at G2/M phase at 4 uM after 24 hrs by propidium iodide staining-based flow cytometric analysis (reference value: 15%); type: functional
MCF7 [4] = assay: Antiinvasive activity in human MCF7 cells assessed as downregulation of alphaVbeta3 integrin protein expression at 4 uM after 24 hrs by Western blot analysis; type: functional, cell-based
MCF7 [5] = assay: Cell cycle arrest in human MCF7 cells assessed as accumulation at S phase at 4 uM after 24 hrs by propidium iodide staining-based flow cytometric analysis (reference value: 5%); type: functional
MCF7 [6] = assay: Induction of apoptosis in human MCF7 cells assessed as upregulation of caspase-9 protein expression at 4 uM after 24 hrs by Western blotting analysis; type: functional, cell-based
MCF7 [7] = assay: Induction of apoptosis in human MCF7 cells assessed as upregulation of cytochrome-c protein expression in cytosol at 4 uM after 24 hrs by Western blotting analysis; type: functional, cell-based
HUVEC [8] = assay: Cytotoxicity against HUVEC assessed as cell viability at 1 uM after 6 hrs by MTT assay; type: cell-based; settings: human
Procedure, shortened: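 HUVEC at 10,000 cells/well exposed for 6 h across 0.5–32 µM; percent viability plotted, etoposide as standard. Triplicates, Student t-test.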

MCF7 [9] = assay: Cell cycle arrest in human MCF7 cells assessed as accumulation at G1 phase at 4 uM after 24 hrs by propidium iodide staining-based flow cytometric analysis (reference value: 77%); type: functional
MCF7 [10] = assay: Antiangiogenic activity in human MCF7 cells assessed as downregulation of phosphorylated ERK1/2 protein expression at 4 uM after 24 hrs by Western blotting analysis; type: functional, cell-based
MCF7 [11] = assay: Antiangiogenic activity in human MCF7 cells assessed as downregulation of AKT phosphorylation at Ser473 at 4 uM after 24 hrs by Western blotting analysis; type: functional, cell-based
MCF7 [12] = assay: Antiangiogenic activity in human MCF7 cells assessed as downregulation of ERK1/2 protein expression at 4 uM after 24 hrs by Western blotting analysis; type: functional, cell-based
MCF7 [13] = assay: Cytotoxicity against human MCF7 cells assessed as cell viability at 0.5 to 32 uM after 24 hrs by MTT assay; type: functional, cell-based
Procedure, shortened: (§1)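 Cells seeded at 10,000/well, incubated overnight, then exposed 24 h to 0.5–32 µM, etoposide as standard. MTT added, 2 h at 37 °C; formazan solubilised in extraction buffer, OD read at 570 nm; percent viability determined. Triplicates, Student t-test.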

HUVEC [14] = assay: Antiangiogenic activity in HUVEC assessed as inhibition of VEGF-A-induced tube formation at 1 uM after 6 hrs by inverted microscopic analysis; type: functional, cell-based; settings: Homo sapiens
Procedure, shortened: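 HUVEC (ECM medium, 5% FBS, 1% ECGS) seeded at 5×10^3 cells/well on EC matrix solidified at 37 °C, grown 12 h in endothelial growth media, then treated at 1 µM final for about 6 h. Tube formation examined by inverted microscopy. Etoposide as reference.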

MCF7 [15] = assay: Antimitotic activity in human MCF7 cells assessed as upregulation of p53 protein expression at 4 uM after 24 hrs by Western blotting analysis; type: functional, cell-based
MCF7 [16] = assay: Antimitotic activity in human MCF7 cells assessed as upregulation of cyclin B1 protein expression at 4 uM after 24 hrs by Western blotting analysis; type: functional, cell-based
MCF7 [17] = assay: Antimitotic activity in human MCF7 cells assessed as downregulation of Cdk1 protein expression at 4 uM after 24 hrs by Western blotting analysis; type: functional, cell-based
MCF7 [18] = assay: Antiangiogenic activity in human MCF7 cells assessed as downregulation of STAT3 protein expression at 4 uM after 24 hrs by Western blotting analysis; type: functional, cell-based
MCF7 [19] = assay: Antiangiogenic activity in human MCF7 cells assessed as effect on AKT1 protein expression at 4 uM after 24 hrs by Western blotting analysis; type: functional, cell-based
MCF7 [20] = assay: Antiangiogenic activity in human MCF7 cells assessed as downregulation of VEGF-A protein expression at 4 uM after 24 hrs by Western blotting analysis; type: functional, cell-based
MCF7 [21] = assay: Antiangiogenic activity in human MCF7 cells assessed as upregulation of STAT1 protein expression at 4 uM after 24 hrs by Western blotting analysis; type: functional, cell-based
PANC-1 = assay: Cytotoxicity against human PANC1 cells assessed as cell viability at 0.5 to 32 uM after 24 hrs by MTT assay; type: functional, cell-based; procedure, shortened: as §1
MDA-MB-231 = assay: Cytotoxicity against human MDA-MB-231 cells assessed as cell viability at 0.5 to 32 uM after 24 hrs by MTT assay; type: functional, cell-based; procedure, shortened: as §1

Compound	Activity (MCF7 [2])	Activity (MCF7 [3])	Activity (MCF7 [4])	Activity (MCF7 [5])	Activity (MCF7 [6])	Activity (MCF7 [7])	Activity (HUVEC [8])	Activity (MCF7 [9])	Activity (MCF7 [10])	Activity (MCF7 [11])	Activity (MCF7 [12])	Activity (MCF7 [13])	Activity (MCF7 [15])	Activity (MCF7 [16])	Activity (MCF7 [17])	Activity (MCF7 [18])	Activity (MCF7 [19])	Activity (MCF7 [20])	Activity (MCF7 [21])	Activity (PANC-1)	also measured
COc1cc([C@@H]2c3cc4c(cc3[C@@H](O[C@@H]3O[C@@H]5CO[C@@H](C)O[C@H]5[C@H](O)[C@H]3O)[C@H]3COC(=O)[C@H]23)OCO4)cc(OC)c1O [ETOPOSIDE]	9%	67%	Active	6%	Active	Active	Non-toxic	18%	–	–	–	–	–	–	–	–	–	–	–	–	Activity (MCF7 [1]): Active
COc1cc([C@@H]2c3cc4c(cc3[C@@H](NC(=O)CCCCCOc3ccc5nc(C)n(-c6cc(OC)c(OC)c(OC)c6)c(=O)c5c3)[C@H]3COC(=O)[C@H]23)OCO4)cc(OC)c1OC	7%	39%	–	5%	–	–	–	50%	–	–	–	–	–	–	–	–	–	–	–	–	–
COc1cc([C@@H]2c3cc4c(cc3[C@@H](NC(=O)CCCCOc3ccc5nc(C)n(-c6ccc(F)cc6)c(=O)c5c3)[C@H]3COC(=O)[C@H]23)OCO4)cc(OC)c1OC	8%	38%	–	5%	–	–	–	49%	–	–	–	–	–	–	–	–	–	–	–	–	–
COc1cc([C@@H]2c3cc4c(cc3[C@@H](NC(=O)CCCCCOc3ccc5nc(C)n(-c6ccc(F)cc6)c(=O)c5c3)[C@H]3COC(=O)[C@H]23)OCO4)cc(OC)c1OC	14%	45%	Active	4%	Active	Active	Non-toxic	37%	Active	Active	Active	Active	Active	Active	Active	Active	inactive	Active	Active	Active	Activity (MCF7 [1]): Active; inhibition (HUVEC [14]): Active; Activity (MDA-MB-231): Active
COc1ccc(-n2c(C)nc3ccc(OCCCCC(=O)N[C@@H]4c5cc6c(cc5[C@@H](c5cc(OC)c(OC)c(OC)c5)[C@H]5C(=O)OC[C@@H]54)OCO6)cc3c2=O)cc1	7%	39%	–	10%	–	–	–	44%	–	–	–	–	–	–	–	–	–	–	–	–	–
COc1cc([C@@H]2c3cc4c(cc3[C@@H](NC(=O)CCCCOc3ccc5nc(C)n(-c6cc(OC)c(OC)c(OC)c6)c(=O)c5c3)[C@H]3COC(=O)[C@H]23)OCO4)cc(OC)c1OC	10%	35%	–	5%	–	–	–	51%	–	–	–	–	–	–	–	–	–	–	–	–	–
COc1ccc(-n2c(C)nc3ccc(OCCCCCC(=O)N[C@@H]4c5cc6c(cc5[C@@H](c5cc(OC)c(OC)c(OC)c5)[C@H]5C(=O)OC[C@@H]54)OCO6)cc3c2=O)cc1	8%	41%	Active	4%	Active	Active	Non-toxic	47%	Active	Active	Active	Active	Active	Active	Active	Active	inactive	Active	Active	Active	Activity (MDA-MB-231): Active
COc1cc(OC)cc(-n2c(C)nc3ccc(OCCCCC(=O)N[C@@H]4c5cc6c(cc5[C@@H](c5cc(OC)c(OC)c(OC)c5)[C@H]5C(=O)OC[C@@H]54)OCO6)cc3c2=O)c1	6%	39%	–	6%	–	–	–	49%	–	–	–	–	–	–	–	–	–	–	–	–	–
COc1cc([C@@H]2c3cc4c(cc3[C@@H](NC(=O)CCCCOc3ccc5nc(C)n(-c6ccc([N+](=O)[O-])cc6)c(=O)c5c3)[C@H]3COC(=O)[C@H]23)OCO4)cc(OC)c1OC	5%	40%	–	5%	–	–	–	51%	–	–	–	–	–	–	–	–	–	–	–	–	–
COc1cc([C@@H]2c3cc4c(cc3[C@@H](NC(=O)CCCCOc3ccc5nc(C)n(-c6ccc(Cl)c(Cl)c6)c(=O)c5c3)[C@H]3COC(=O)[C@H]23)OCO4)cc(OC)c1OC	12%	34%	–	5%	–	–	–	49%	–	–	–	–	–	–	–	–	–	–	–	–	–
COc1cc(OC)cc(-n2c(C)nc3ccc(OCCCCCC(=O)N[C@@H]4c5cc6c(cc5[C@@H](c5cc(OC)c(OC)c(OC)c5)[C@H]5C(=O)OC[C@@H]54)OCO6)cc3c2=O)c1	9%	37%	–	5%	–	–	–	49%	–	–	–	–	–	–	–	–	–	–	–	–	–
COc1cc([C@@H]2c3cc4c(cc3[C@@H](NC(=O)CCCCCOc3ccc5nc(C)n(-c6ccc(Cl)c(Cl)c6)c(=O)c5c3)[C@H]3COC(=O)[C@H]23)OCO4)cc(OC)c1OC	10%	40%	Active	5%	Active	Active	Non-toxic	45%	Active	Active	Active	Active	Active	Active	Active	Active	inactive	Active	Active	Active	Activity (MCF7 [1]): Active; inhibition (HUVEC [14]): Active; Activity (MDA-MB-231): Active
COc1cc([C@@H]2c3cc4c(cc3[C@@H](NC(=O)CCCCCOc3ccc5nc(C)n(-c6ccc([N+](=O)[O-])cc6)c(=O)c5c3)[C@H]3COC(=O)[C@H]23)OCO4)cc(OC)c1OC	5%	41%	Active	5%	Active	Active	Non-toxic	49%	Active	Active	Active	Active	Active	Active	Active	Active	inactive	Active	Active	Active	Activity (MDA-MB-231): Active
